Screens (PubChem BioAssay)
This is a sample that favours compounds with a hit; in the whole collection about 2.1% have one here.
SUMO1 PPI mod – modulators of SUMO1 protein-protein interactions, primary screen, biochemical, uHTS | hit rate 0.33% among 360,000 | SUMO1 binding to a labelled peptide, TR-FRET, 1 h | inhibition, % at 20 µM | Small ubiquitin-related modifier 1 (Homo sapiens), P63165 | AID 602429, 2012; in the data active = inhibition above about 37%
Target sequence (P63165 whole entry, looked up): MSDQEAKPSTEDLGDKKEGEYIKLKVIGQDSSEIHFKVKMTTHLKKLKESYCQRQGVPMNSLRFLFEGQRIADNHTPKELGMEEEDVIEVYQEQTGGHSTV
LMPTP inh – LMPTP phosphatase inhibitors, primary screen, biochemical, fluorescence intensity, uHTS; hit rate 0.22% among 360,000; Low molecular weight phosphotyrosine protein phosphatase (Homo sapiens), P24666; recombinant LMPTP-A, OMFP fluorogenic substrate; inhibition, % at 20 µM;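 active = compounds that cut the enzyme signal by at least half of the control window in the single-dose screen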;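 also: plate controls were DMSO wells with enzyme plus substrate for no effect and substrate without enzyme for full effect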
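Test system: LMPTP-A phosphatase enzyme. Amount: LMPTP-A at 0.625 nM final in the reaction. Reagent: OMFP substrate, 400 µM final. Times: 50 min at room temperature. Signal: endpoint fluorescence intensity from OMFP dephosphorylation. Read-out basis: % inhibition. Benchmarks: no-enzyme and uninhibited controls.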
Scp-1 inhibitor – Scp-1 phosphatase inhibitors, primary screen, biochemical, colorimetric, uHTS. Recombinant Scp1, phosphopeptide, malachite green phosphate absorbance. hit rate 0.88% among 340,000. inhibition, % at 20 µM;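 active = inhibition above about 50% at 20 µM, limit read from the data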;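 also: plate controls were DMSO wells with enzyme for no effect and wells lacking enzyme for full effect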
Target sequence (Q9GZU7 76-261 limits assumed): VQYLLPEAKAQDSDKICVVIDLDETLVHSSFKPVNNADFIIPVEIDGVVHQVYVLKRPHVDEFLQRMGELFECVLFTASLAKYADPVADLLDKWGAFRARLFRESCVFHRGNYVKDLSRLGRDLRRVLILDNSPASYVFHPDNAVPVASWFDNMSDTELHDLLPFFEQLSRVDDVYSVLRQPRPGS
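Test system: SCP-1 phosphatase catalytic domain, residues 76-261 | Compound dosing: One concentration, 20 µM, with 1.0% DMSO | Schedule: 45 min room-temperature reaction, 5 min colour, 30 min stabiliser | Detection: Absorbance at 630 nm | Read-out basis: % inhibition of SCP-1 phosphate liberation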
DNMT1 block – human DNMT1 methyltransferase inhibitors, primary screen, biochemical, molecular beacon, fluorescence, HinP1I cleavage, uHTS; AID 588458, 2011; inhibition (reported as % activation of signal), % at 10 µM; DNA (cytosine-5)-methyltransferase 1 (Homo sapiens), P26358; hit rate 0.83% among 360,000; in the data active = inhibition above about 50%
STEP block – STEP phosphatase inhibitors, primary screen, biochemical, fluorescence intensity, uHTS; inhibition, % at 20 µM; recombinant STEP, OMFP fluorogenic substrate; hit rate 0.25% among 360,000;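 active = inhibition at 20 µM, scaled per plate between control wells, above about 37%, limit read from the data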;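 also: 0% = DMSO with enzyme and substrate and 100% = substrate only without enzyme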
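Assay system: isolated STEP enzyme. Buffer or medium: pH 6.0 Bis-Tris with DTT and Tween 20. Also added: fluorogenic phosphatase substrate OMFP at 25 µM final. Dosing: 20 µM, 1% DMSO. Timing: 20 min reaction, room temperature, in the dark. Measured by: fluorescence intensity, excitation 480 nm, emission 540 nm. Evaluation: normalized % inhibition.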
GRK2 inh – compounds blocking aptamer binding on GRK2 – biochemical, human GRK2, bead flow cytometry, HTS, primary screen; Beta-adrenergic receptor kinase 1 (Homo sapiens), P25098; FAM-aptamer displacement from GRK2; inhibition of aptamer binding, % at 10 µM; hit rate 0.59% among 330,000; AID 488847, 2010;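 active = inhibition of aptamer binding above 40%, roughly 3 SD of noise, on plates passing a quality check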;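 also: median bead fluorescence of bound FAM aptamer so fluorescent compounds give negative values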
Starred values were filed as active, the others as inactive; . = not tested or not shown.

SMILES	SUMO1 PPI mod	LMPTP inh	Scp-1 inhibitor	DNMT1 block	STEP block	GRK2 inh
C=C(C)CC1(CC)C(=O)NC(=S)NC1=O	2	-2	-4	3	-4	.
CCc1ccc(N2C(=O)NC(=O)/C(=C\C=C\c3ccco3)C2=O)cc1	12	4	11	138*	1	10
CCC1(CC)COP(=O)(OCC(Cl)CCl)OC1 (configuration not stated)	3	-2	3	5	1	.
CCC1(CCC(C)C)C(=O)NC(=O)N(c2ccccc2)C1=O (configuration not stated)	4	-1	.	.	.	.
Cc1ccc(C(O)(C(=O)OC(C)C)C(O)c2ccccc2)cc1 (configuration not stated)	0	-1	.	.	.	.
COc1ccc(N=Nc2c(O)[nH]c(=S)[nH]c2=O)cc1	-55	11	-9	-1	7	1
Cc1cccc(N2C(=O)/C(=C/c3ccc(N4CCN(C)CC4)o3)C(=O)NC2=S)c1C	-83	-3	-1	11	0	11
CCOc1ccc(N2C(=O)/C(=C/c3ccco3)C(=O)NC2=S)cc1	114*	92*	94*	49	100*	20
O=C1Nc2ccccc2/C1=C/c1cnc[nH]1	-11	-1	82*	0	2	3
COc1ccc(OC)c(N2C(=O)NC(=O)/C(=C\c3ccc([N+](=O)[O-])s3)C2=O)c1	48*	5	3	16	4	6
O=[N+]([O-])c1cccc(C2N3CCCN23)c1 (configuration not stated)	-8	-3	-5	0	0	0
O=C(O)c1cccc2c1NC(c1cccc([N+](=O)[O-])c1)C1CC(Sc3ccccc3[N+](=O)[O-])C(Cl)C21 (configuration not stated)	41*	36	1	85*	8	.
Cc1ccccc1N1C(=O)/C(=C/c2ccco2)C(=O)NC1=S	.	.	.	.	.	100*
C=CCC1(CC)C(=O)NC(=S)NC1=O	42*	-1	7	2	-1	.
CCC(C)NC(=O)c1c(N)n(CCCOC)c2nc3ccccc3nc12 (configuration not stated)	41*	5	-2	38	0	2
O=c1[nH]c2ccccc2n1C1CCN(Cc2ccc(-c3[nH]c4cc5ncnc5cc4nc3-c3ccccc3)cc2)CC1	-4	84*	.	.	.	.
Cc1cccc(-n2c(O)c(/C=C/C=Nc3ccccc3)c(=O)[nH]c2=O)c1	-29	1	-4	55*	-16	1
O=C1NC(=O)N(c2ccccc2)C(=O)/C1=C\c1ccc([N+](=O)[O-])o1	.	.	.	.	.	93*
C=CCN1C(=O)NC(=O)/C(=C/c2ccoc2)C1=O	5	0	28	50*	1	11
CC[N+]12CCC(CC1)C(C(O)(c1ccccc1)c1ccccc1)C2 (configuration not stated)	4	-1	-1	2	3	0
Cc1ccsc1C(=O)C1CCCN(Cc2cnc(N(C)C)s2)C1 (configuration not stated)	.	.	.	.	.	1
CC(=O)c1c(C)n(CCCOC(C)C)c2ccc(O)cc12	4	-1	-8	2	0	1
Cc1cc(=O)oc2cc(OCC(=O)N3C[C@H]4C[C@@H](C3)c3cccc(=O)n3C4)c(Cl)cc12	1	-1	4	-1	0	3
Cn1c(O)c(C(c2ccccn2)c2c(O)n(C)c(=S)[nH]c2=O)c(=O)[nH]c1=S	1	0	-11	-2	0	0
